In the library only some 1.7% were active in any assay of this set; here they are far more common.
ARNT TACC3 PPI: disruptors of human ARNT/TACC3 interaction; Q9Y6A5; AlphaScreen His-ARNT PAS-B/GST-TACC3 binding, luminescence; TACC3 fragment carries E629A point mutation; inhibition, % at 9.99 µM; actives 0.66% (n = 390,000); AID 623870;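 active = mean inhibition of replicates at least 50% and at least half of replicates each reaching 50%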;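 note: 0% = complete ARNT plus TACC3 wells and 100% = ARNT alone without TACC3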
CAL PDZ FP-1: inhibitors of human CAL PDZ peptide binding; Q9HD26; purified CAL PDZ, TMR-peptide fluorescence polarization, 1 h; inhibition, % at 20 µM; actives 0.02% (n = 330,000); AID 504414;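 active = highest replicate inhibition of at least 40%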;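 note: plate controls were DMSO neutral control wells for no effect and unlabeled competitor peptide control wells for full effect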
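Material: tagged CAL PDZ protein CerCALP, purified; buffer or medium: sodium phosphate/NaCl buffer pH 7.4 with TCEP, IgG, Thesit; also added: fluorescent TMR peptide probe; schedule: 1 h incubation at room temperature before polarization reading; technique: fluorescence polarization from S- and P-plane intensities, G-factor corrected; control set: unlabelled peptide and DMSO controls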
AI-2 QS modul: modulators of Vibrio harveyi AI-2 quorum sensing system. AID 2094. Vibrio harveyi JMH597 AI-2 luminescence/OD600 ratio, 9 h; hits give low values; strain lacks LuxN and CqsS sensors; 0 = neutral-control median. activity change, % at 7.5 µM. actives 0.4% (n = 300,000); in the data active = activity change below about -75%, passing the limit was not always enough;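 note: luminescence divided by OD600 gain over 9 h not by final OD600 alone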
CAL PDZ FP-2: CAL PDZ (human) peptide binding inhibition; Q9HD26; purified CAL PDZ, TMR-peptide fluorescence polarization, 1 h; inhibition, % at 24.9 µM; actives 0.92% (n = 300,000); AID 602252;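 active = mean inhibition of at least 30% with at least half of replicates also reaching 30%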;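 note: 0% = DMSO neutral control and 100% = excess unlabeled competitor peptide PRC23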
Rce1 inhib: yeast Ras-converting enzyme inhibition | actives 0.27% (n = 290,000) | yeast membranes, quenched prenylated peptide cleavage fluorescence | Q03530 | calls only;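 active = fall in fluorescence gain of 50% or more versus controls, with final raw signal at or below 3038400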;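 note: plate controls were neutral control wells for no effect and wells lacking membranes for full effect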
Target sequence (Q03530 whole entry, looked up): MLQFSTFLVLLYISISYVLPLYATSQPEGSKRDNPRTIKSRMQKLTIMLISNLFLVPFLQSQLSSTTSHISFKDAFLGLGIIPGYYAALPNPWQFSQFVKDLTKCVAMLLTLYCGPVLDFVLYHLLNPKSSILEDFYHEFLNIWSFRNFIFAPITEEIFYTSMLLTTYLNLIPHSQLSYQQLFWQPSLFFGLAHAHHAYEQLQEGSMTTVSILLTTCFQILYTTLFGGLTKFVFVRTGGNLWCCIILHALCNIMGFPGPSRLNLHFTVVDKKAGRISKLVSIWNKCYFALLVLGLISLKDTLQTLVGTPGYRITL
An asterisk follows results filed as active; i = inactive; / = no result given; + = active, no number.

SMILES	ARNT TACC3 PPI	CAL PDZ FP-1	AI-2 QS modul	CAL PDZ FP-2	Rce1 inhib
Cc1ncc(CO)c(/C=N/NC(=O)c2cc(O)c(O)c(O)c2)c1O	/	/	3.8	/	i
C[C@@H]1CN([C@@H](C)CO)C(=O)c2cccc(NC(=O)Nc3ccccc3)c2O[C@H]1CN(C)Cc1ccc(-c2ccccc2)cc1	0.2	/	/	/	/
N=c1c2c(ncn1Cc1ccco1)Oc1ccc3ccccc3c1C2c1ccccc1 (centres undefined)	-4.8	-2.1	3.8	-6.8	+
O=C(Cn1nnc(-c2ccccc2)n1)N/N=C/c1cc([N+](=O)[O-])ccc1O	18.0	-0.1	32.2	-5.2	i
COc1ccc(CNC(=O)c2c(N)n(CCCN3CCOCC3)c3nc4ccccc4nc23)cc1	-43.5	-0.6	10.1	-2.8	+
N#CC(C#N)=Cc1c(N2CCN(c3ccccc3)CC2)nc2ccccn2c1=O	-0.8	-1.1	32.9	47.9*	i
O=C(OCC(=O)N1CCOCC1)c1cccc(S(=O)(=O)N2CCCc3ccccc32)c1	-7.4	-0.1	-4.4	-2.4	i
O=C(COC(=O)c1n[nH]c2ccccc12)Nc1cccc(S(=O)(=O)N2CCOCC2)c1	6.2	-4.0	-10.8	5.3	i
O=C(Nc1ccc(F)cc1)c1cc(-c2ccccc2)no1	-10.4	-0.2	17.4	108.9*	i
COc1cc(C2NC(=O)NC(C)=C2C(=O)OC2CCCCC2)cc(Br)c1O (centres undefined)	1.2	87.8*	11.9	-3.8	i
CCC(C)[C@H](NC(=O)NCc1ccccn1)C(=O)OC (some centres undefined)	-9.3	1.4	11.8	-0.7	i
Nc1c(N(CCC2=CCCCC2)C(=O)COc2ccc([N+](=O)[O-])cc2)c(=O)[nH]c(=O)n1Cc1ccccc1	3.1	-0.6	/	55.6*	/
CCOc1ccc(NC(=O)CN(C)C(=O)c2ccc(C3SCCS3)cc2)cc1OCC	-6.2	-0.2	/	-2.4	/
Cc1ccc(S(=O)(=O)N(C)C(C)CCc2ccco2)cc1 (centres undefined)	-4.2	-1.0	/	+	/
Cc1[nH]nc2c1C(c1ccsc1)C1=C(CC(C)(C)CC1=O)N2 (centres undefined)	20.7	-0.6	11.0	2.0	i
O=C(N/C(=C\c1ccco1)C(=O)N1CCCCC1)c1ccc([N+](=O)[O-])cc1	-17.0	-0.9	/	-1.1	/
COC(=O)CC(NC(=O)c1ccc(C)cc1)c1ccc2c(c1)OCO2 (centres undefined)	-1.8	/	-1.2	-2.4	i
Cc1cc(C)n(Cc2ccccc2Cl)n1	-4.5	/	14.2	41.2*	i
CCOc1ccccc1-n1c(SCC(=O)N2CCOCC2)nnc1-c1ccccn1	21.4	/	6.5	41.8*	i
COc1ccc(S(=O)(=O)N(C)C[C@@H]2Oc3ccc(NS(=O)(=O)c4cccs4)cc3CC(=O)N([C@@H](C)CO)C[C@@H]2C)cc1	-8.8	/	/	/	/
Cc1nn(Cc2ccccc2)c(Cl)c1C(=O)NC(C)(C)C	-0.9	-2.5	20.7	0.1	i
C1CCCC(NC2=NCCO2)CCC1	22.9	-0.6	13.2	59.0*	i
C=CCc1c(C)nc(C)nc1N/N=C/c1ccccc1O	64.3*	-2.1	23.4	/	i
COc1ccccc1-c1ccc([C@@H]2[C@H](CO)N3CCCCN(Cc4ccncc4)C[C@@H]23)cc1	14.4	/	/	/	/
O=C(C[C@@H]1CC[C@H](NC(=O)CN2CCOCC2)[C@@H](CO)O1)NCc1cccc(F)c1	3.1	/	/	/	/
SMILES	ARNT TACC3 PPI	CAL PDZ FP-1	AI-2 QS modul	CAL PDZ FP-2	Rce1 inhib
CC(C)n1c(=S)[nH]c2c1c(=O)[nH]c(=O)n2C	0.7	-2.4	11.5	43.3*	i
O=S(=O)(NCc1cc(-c2ccc(Cl)cc2)no1)c1ccc(Cl)cc1	7.5	-0.9	-1.4	44.1*	i
CCCOc1ccc(-c2c(C(=O)N/N=C/c3cccs3)nnn2-c2nonc2N)cc1	-18.0	-2.0	15.8	-3.8	+
COc1cccc(NC(=O)COC(=O)Cc2ccc(Br)cc2)c1	/	-0.2	-7.1	5.7	i
Cc1cc(N)n(-c2ccc(S(N)(=O)=O)cc2[N+](=O)[O-])n1	1.3	-1.1	16.4	76.1*	i
CCc1cnc(N2[C@@H](C#N)[C@@H](c3ccc(C#CCC4CCCC4)cc3)[C@@H]2CO)s1	20.2	/	/	/	/
C/C(N)=C(/C#N)C(=O)COc1ncnc2ccccc12	-7.7	-0.1	28.8	-5.4	i
CN(C)C(=O)c1cccc(-c2ccc3c(c2)[C@H]2[C@H](CCN2C(=O)c2ccc4c(c2)OCO4)[C@H](CO)N3)c1	26.9	/	/	/	/
CCN(CC)S(=O)(=O)c1ccc(N2CCCC2)c(NC(=O)C2CCCCC2)c1	-5.5	0.1	4.6	40.5*	i
O=[N+]([O-])c1ccc2nc(-c3ccncc3)[nH]c2c1	0.8	-2.2	8.1	+	i
COc1ccccc1-n1c(SCC(N)=O)nnc1-c1ccccc1	-7.2	-2.6	13.0	-0.5	i
Cc1cc(C)nc(Nc2n[nH]c(-c3cccc4ccccc34)n2)n1	-24.3	-2.0	15.1	-1.0	i
COC(=O)c1c(N2C(=O)[C@H]3[C@@H](C2=O)[C@]2(C(=O)Nc4c(C)cc(C)cc42)N2CCC[C@@H]32)sc(C)c1C	2.7	0.2	-1.8	65.5*	i
COc1ccccc1NC(=O)/C(=C\c1cccnc1)NC(=O)c1ccccc1	-3.0	-0.8	/	-1.4	/
C[C@H]1c2cccc(O)c2C(O)=C2C(=O)C3(O)C(O)=C(C(N)=O)C(=O)[C@@H](N(C)C)[C@@H]3[C@@H](O)[C@@H]21 (some centres undefined)	26.1	0.8	/	-0.7	/
Cc1nc(C)c(CC(=O)N/N=C/c2ccc(O)cc2)c(=O)[nH]1	-34.2	0.3	8.8	55.6*	i
Cc1cccc(OCC(=O)O/N=C(\N)c2ccccn2)c1C	-1.6	-1.9	-93.4*	-1.4	i
Cc1ccc(NC(=O)CCCn2c(=O)oc3ccccc32)c(O)c1	0.1	-0.5	23.4	4.4	i
COc1ccc(CC(=O)Nc2ncc([N+](=O)[O-])s2)cc1OC	17.6*	-0.3	-4.4	0.0	i
O=C(Cc1cccs1)NNC(=S)NC(=O)c1ccco1	17.2	-1.1	-83.8*	0.8	i
CCN(CC)C(=O)CN1C(=O)/C(=C/c2ccccc2)SC1=S	-3.2	0.6	18.2	43.7*	i
COc1ccc(C(=O)OCC(=O)Nc2nnc(-c3ccccc3)o2)cc1	/	0.2	27.0	-0.2	i
N#Cc1ccc(COC(=O)c2cnc(Cl)c(Cl)c2)cc1	0.9	-0.7	12.2	47.5*	i
COc1ccc(C(=O)c2coc3c2C(=O)C(=O)c2ccccc2-3)cc1	-0.8	1.4	-91.6*	/	i
CC1(C)CC(=O)C(C=NCCCO)=C(O)C1	20.7	-1.9	2.9	-0.4	i
